Measurements collected from several papers.
Each line is one published result; the experiments were not run side by side.
BRD3 BD1: Bromodomain-containing protein 3, BD1 (BRD3, Homo sapiens, UniProt Q15059)
PDE5A: cGMP-specific 3',5'-cyclic phosphodiesterase (PDE5A, Homo sapiens, UniProt O76074)
KDM1A: Lysine-specific histone demethylase 1A (KDM1A, Homo sapiens, UniProt O60341)

SMILES	target	effect on	action	method	concentration	quantity	value
NS(=O)(=O)c1ccc(Nc2nc(-c3ccc(F)cc3)c3ccccc3n2)cc1	BRD3 BD1	binding	–	competition with immobilised ligand	1 µM	remaining binding	1%
C[S+]([O-])c1ccc(-c2nc(-c3ccncc3)c(-c3ccc(F)cc3)[nH]2)cc1 (stereo not drawn)	BRD3 BD1	thermal stability	–	DSF	10 µM	ΔTm	1.43 °C
Nc1ncnc2occ(-c3ccc(NC(=O)Nc4cc(C(F)(F)F)ccc4F)cc3)c12	Phosphatidylinositol 4-phosphate 3-kinase C2 domain-containing subunit beta (PIK3C2B, Homo sapiens, UniProt O00750)	enzyme activity	inhibitor	–	20 µM	remaining activity	99%
CC(=O)N[C@H](C(=O)N[C@H](C(=O)N[C@@H](Cc1ccccc1)C(=O)N[C@H](C(=O)N[C@@H](CO)C(=O)N[C@@H](Cc1c[nH]c2ccccc12)C(=O)N[C@@H](CCC(=O)O)C(=O)N[C@@H](CCC(=O)O)C(=O)N[C@@H](Cc1ccc(O)cc1)C(=O)N[C@@H](CC(C)C)C(=O)N[C@@H](CC(=O)O)C(=O)N[C@@H](Cc1c[nH]c2ccccc12)C(=O)N[C@H](C(N)=O)C(C)C)[C@@H](C)O)C(C)C)[C@@H](C)O	Proprotein convertase subtilisin/kexin type 9 (PCSK9, Homo sapiens, UniProt Q8NBP7)	binding	–	SPR	–	kon	260000 M⁻¹ s⁻¹
Cc1cnc(Nc2ccc(OCCN3CCCC3)cc2)nc1Nc1cccc(S(=O)(=O)NC(C)(C)C)c1	ATPase family AAA domain-containing protein 2B (ATAD2B, Homo sapiens, UniProt Q9ULI0)	thermal stability	–	DSF	10 µM	ΔTm	-0.06 °C
COC(=O)[C@@H]1Cc2c([nH]c3ccccc23)[C@H](c2ccc(OC)c(OC)c2)N1C(=O)CCl	PDE5A	enzyme activity	inhibitor	FP	50 µM	inhibition	48%
Oc1ccc(-c2nc(-c3ccncc3)c(-c3ccc(F)cc3)[nH]2)cc1	BRD3 BD1	thermal stability	–	DSF	10 µM	ΔTm	0.72 °C
COc1ccc([C@H]2c3[nH]c4ccccc4c3C[C@@H]3C(=O)N(C(C)(C)C)C(=O)N23)cc1OC	PDE5A	enzyme activity	inhibitor	FP	50 µM	inhibition	52%
CN1CCN(C(=O)[C@H](CCCN[C@@H]2C[C@H]2c2ccc(F)cc2)NC(=O)c2ccc(-n3ccnn3)cc2)CC1	KDM1A	enzyme activity	inhibitor	–	–	kinact	0.018 s⁻¹
O=C(c1ccc(F)cc1)N(Cc1ccccc1)C1CCCCC1	Endothelin-1 receptor (EDNRA, Homo sapiens, UniProt P25101)	cell-free assay	–	–	10 µM	inhibition	0%
O=C(O)c1ccc(CN2CCC(CN[C@@H]3C[C@H]3c3ccccc3)CC2)cc1	KDM1A	enzyme activity	inhibitor	–	–	kinact	0.013 s⁻¹
Cc1cc2c(cc1N1C(=O)c3cccc4c(Cl)ccc(c34)C1=O)n(C)c(=O)n2C	SP140L (Homo sapiens, UniProt Q9H930)	thermal stability	–	DSF	10 µM	ΔTm	-1.4 °C
